What was measured:
[1] = tested on: Mycobacterium avium subsp. paratuberculosis; test: Antituberculosis activity against Mycobacterium paratuberculosis ATCC 19698 isolated from bovine assessed as lowest drug level producing inhibition at 10^6 CFU of inoculum by agar counting method; format: functional
Method in brief: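 ATCC 19698 at 10^6 CFU was exposed to drug (1.0–64.0 μg/ml) in MGIT ParaTB medium at 37°C. Aliquots taken at 3 and 5 days were centrifuged, resuspended in PBS and declumped with glass beads. Serial dilutions were plated in quadruplicate on 7H10/OADC/mycobactin J and counted after 8 weeks. Inhibition is the lowest concentration giving a 2 log10 (99%) CFU reduction.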

[2] = tested on: Mycobacterium avium subsp. paratuberculosis; test: Antituberculosis activity against Mycobacterium paratuberculosis JTC303 isolated from bovine assessed as minimum drug level required for killing after 56 days by MGIT 960 susceptibility test; format: functional
Method in brief: (§1)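 10^5 to 10^6 CFU from single-cell suspensions inoculated in duplicate into MGIT ParaTB medium with supplement and egg yolk. Drugs were at final 0.5–64.0 μg/ml, with 128.0 μg/ml added for some strains. Tubes were incubated at 37°C in MGIT 960. Inhibition is the lowest concentration giving a time to detection longer than a drug-free 1:100 inoculum control. Killing is no positive signal through 56 days.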

[3] = tested on: Mycobacterium avium subsp. paratuberculosis; test: Antituberculosis activity against Mycobacterium paratuberculosis UCF-4 isolated from Crohn's disease patient assessed as minimum drug level required for inhibition by MGIT 960 susceptibility test; format: functional; method in brief: as §1
[4] = tested on: Mycobacterium avium subsp. paratuberculosis; test: Antituberculosis activity against Mycobacterium paratuberculosis UCF-4 isolated from Crohn's disease patient assessed as minimum drug level required for killing after 56 days by MGIT 960 susceptibility test; format: functional; method in brief: as §1
[5] = tested on: Mycobacterium avium subsp. paratuberculosis; test: Antituberculosis activity against Mycobacterium paratuberculosis B236 isolated from bovine assessed as minimum drug level required for inhibition by MGIT 960 susceptibility test; format: functional; method in brief: as §1
[6] = tested on: Mycobacterium avium subsp. paratuberculosis; test: Antituberculosis activity against Mycobacterium paratuberculosis UCF-8 isolated from Crohn's disease patient assessed as minimum drug level required for killing after 56 days by MGIT 960 susceptibility test; format: functional; method in brief: as §1
Mycobacterium avium [7] = test: Antituberculosis activity against Mycobacterium avium ATCC 25291 isolated from chicken assessed as minimum drug level required for inhibition by MGIT 960 susceptibility test; format: functional; method in brief: as §1
Mycobacterium avium [8] = test: Antituberculosis activity against Mycobacterium avium ATCC 25291 isolated from chicken assessed as minimum drug level required for killing within 15 days by MGIT 960 susceptibility test; format: functional
Mycobacterium avium [9] = test: Antituberculosis activity against Mycobacterium avium JTC48627 isolated from bison fecal sample assessed as minimum drug level required for inhibition by MGIT 960 susceptibility test; format: functional, Feces; method in brief: as §1
[10] = tested on: Mycolicibacterium smegmatis; test: Antituberculosis activity against Mycobacterium smegmatis ATCC 14468 assessed as minimum drug level required for killing after 56 days by MGIT 960 susceptibility test; format: functional; method in brief: as §1
Escherichia coli = test: Antituberculosis activity against Escherichia coli ATCC 25922 clinical isolate assessed as minimum drug level required for inhibition by MGIT 960 susceptibility test; format: functional
[11] = tested on: Mycobacterium avium subsp. paratuberculosis; test: Antituberculosis activity against Mycobacterium paratuberculosis UCF-7 isolated from Crohn's disease patient assessed as colony counts at 2 ug after 12 days by MGIT 960 susceptibility test; format: functional

## Sc1ncnc2nc[nH]c12 [MERCAPTOPURINE ANHYDROUS]
[1]
  Activity: 1 µg/mL
[2]
  Activity: 32 µg/mL
[3]
  Activity: 2 µg/mL
[4]
  Activity: >32 µg/mL
[5]
  Activity: 4 µg/mL
[6]
  Activity: 16 µg/mL
Mycobacterium avium [7]
  Activity: >64 µg/mL
Mycobacterium avium [8]
  Activity: >64 µg/mL
Mycobacterium avium [9]
  Activity: 32 µg/mL
[10]
  Activity: >128 µg/mL
Escherichia coli
  Activity: >128 µg/mL
[11]
  log10CFU/ml: 3.87
